Measurements: PubChem BioAssay AID743257 (The Scripps Research Institute Molecular Screening Center, 2014)
The campaign covered roughly 2,900 compounds. About 1,900 (66%) were called active.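 Rule for the calls: active = mean inhibition across replicates above the hit cutoff set in the primary screen (cut at about 8.5% in these data); inactive = the rest.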 So high a share suggests a set chosen from earlier hits. Only a sample is shown.

The compounds below were run against Disintegrin and metalloproteinase domain-containing protein 17 (Homo sapiens) (UniProt P78536) (assay: inhibition of human ADAM17 protease activity – biochemical, QFRET peptide cleavage, confirmation (AID 743257;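 note: 0% = DMSO wells and 100% = marimastat wells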)). Details: recombinant ADAM17, EDANS/DABCYL QFRET peptide cleavage; at 6.95 µM; active compounds read high.
How it was run: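 Assay system: human ADAM17 protease with quenched FRET peptide substrate / Buffer or medium: 50 mM HEPES buffer, pH 7.5, with 0.01% Brij / Schedule: 30 min preincubation, 3 h reaction / Technique: fluorescence at ex 359 nm, em 460 nm / Read-out: percent inhibition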

Chain of Disintegrin and metalloproteinase domain-containing protein 17 (Homo sapiens) (P78536 215-824 limits assumed): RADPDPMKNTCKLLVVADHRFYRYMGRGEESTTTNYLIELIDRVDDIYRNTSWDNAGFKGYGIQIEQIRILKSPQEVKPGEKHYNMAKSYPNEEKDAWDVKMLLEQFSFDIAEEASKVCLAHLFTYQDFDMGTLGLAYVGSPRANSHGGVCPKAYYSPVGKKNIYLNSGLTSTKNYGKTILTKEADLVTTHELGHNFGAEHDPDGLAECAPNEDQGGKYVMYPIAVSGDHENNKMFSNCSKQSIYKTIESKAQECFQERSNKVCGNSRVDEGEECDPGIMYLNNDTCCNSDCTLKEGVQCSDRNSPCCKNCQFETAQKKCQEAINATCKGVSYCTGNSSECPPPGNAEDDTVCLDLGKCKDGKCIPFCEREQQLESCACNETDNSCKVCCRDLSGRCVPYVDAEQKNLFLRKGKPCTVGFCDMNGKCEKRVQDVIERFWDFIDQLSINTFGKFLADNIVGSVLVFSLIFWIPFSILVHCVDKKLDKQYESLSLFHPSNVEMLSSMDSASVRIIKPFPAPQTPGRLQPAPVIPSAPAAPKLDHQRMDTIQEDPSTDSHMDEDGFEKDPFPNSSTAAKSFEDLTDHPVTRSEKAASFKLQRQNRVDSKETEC

| Structure (SMILES) | inhibition |
| --- | --- |
| Cc1ccc(-c2n[nH]c(=S)n2/N=C/c2cc3c(cc2[N+](=O)[O-])OCO3)cc1 | 4.12% (inactive) |
| COc1ccc(C(CNC(=O)c2cc(S(=O)(=O)Nc3cccc(C)c3)ccc2C)N2CCCC2)cc1 (centres undefined) | 2.1% (inactive) |
| COc1ccc(C(N)c2csc(NC(=O)Nc3cccc(C(F)(F)F)c3)n2)cc1 (centres undefined) | 6.58% (inactive) |
| C[C@@H]1CN([C@H](C)CO)C(=O)c2cc(-c3ccc(F)cc3)cnc2O[C@H]1CN(C)C(=O)c1ccc(F)cc1 | 8.52% (inactive) |
| O=C1NC(=O)C(c2ccc(Cl)cc2)N1 (centres undefined) | 13.7% (active) |
| Cc1ccc(C(=O)Nc2ccc(C)c(S(=O)(=O)N(C)C)c2)s1 | 10.8% (active) |
| O=C(CN1CCN(c2nc(-c3ccccc3)cs2)CC1)NCc1ccc2c(c1)OCO2 | 12.5% (active) |
| C=CCC[C@@H](Cc1ccc(F)cc1)C(=O)OC[C@H](Cc1c[nH]c2ccccc12)NC(=O)[C@@H](CC=C)CC(=O)N(CCO)Cc1ccccc1 | 16.9% (active) |
| Cc1cc(C)cc(NS(=O)(=O)c2ccc(Oc3ncc(C(F)(F)F)cc3Cl)cc2)c1 | 20.1% (active) |
| O=C(CC1SC(=Nc2ccccc2)N(Cc2ccccn2)C1=O)Nc1cccc(Cl)c1 (centres undefined) | 18.4% (active) |
| CS(=O)(=O)Nc1cccc(C2=NN(S(=O)(=O)c3ccccc3)C(c3cccs3)C2)c1 (centres undefined) | 6.85% (inactive) |
| COc1ccc(-c2cc(C3CCN(c4ncccc4[N+](=O)[O-])CC3)[nH]n2)cc1 | 13.2% (active) |
| CN(C)c1ccc(NC(=O)NC2CCCCN(Cc3ccc(Cl)cc3)C2=O)cc1 (centres undefined) | 3.4% (inactive) |
| Cc1ccc(-c2nnc(SCC(=O)Nc3ccc(Oc4ccccc4)cc3)n2Cc2ccco2)cc1 | 18.5% (active) |
| CCc1cccc(NC(=O)COC(=O)C2CCN(c3ccc(C(F)(F)F)cn3)CC2)c1 | 16.5% (active) |
| CCOc1ccccc1CNS(=O)(=O)c1cc(-c2cc(C)no2)ccc1C | 3.8% (inactive) |
| Cc1ccccc1C(=O)Nc1ccccc1Sc1ccccc1 | 8.42% (inactive) |
| Cn1nc(C(F)(F)F)c2cc(NC(=O)OCC(C)(C)C)sc21 | 10.8% (active) |
| CN(C(=O)c1cccc(NC(=O)Cc2cccc([N+](=O)[O-])c2)c1)C1CCCCC1 | 8.38% (inactive) |
| CCOc1ccc(OCC)c(-c2c(=O)n(OCc3ccc(Cl)cc3)c3ccccc3[n+]2[O-])c1 | 2.59% (inactive) |
| CC(C)(C)c1ccc(S(=O)(=O)NCC2CCN(C(=O)C(=O)c3cc4ccccc4o3)CC2)cc1 | 15.1% (active) |

| Structure (SMILES) | inhibition |
| --- | --- |
| CC(C)N(C(=O)[C@H]1C[C@H](CC(=O)NC(C)(C)C)C(=O)N2CCc3c([nH]c4ccc(Cl)cc34)[C@]12C)C(C)C | 8.88% (active) |
| S=C(NCc1ccc(Cl)cc1)NC12CC3CC(CC(C3)C1)C2 | 11.1% (active) |
| CCN1C(=O)C(CC(=O)Nc2cc(C)ccc2C)SC1=Nc1ccc(S(N)(=O)=O)cc1 (centres undefined) | 7.07% (inactive) |
| COc1ccc(C(=O)Nc2ccc(C3(C#N)CCCC3)cc2)cc1OC | -0.86% (inactive) |
| CCOc1ccc(Nc2nc(Cc3nnc(SCC(=O)c4ccc(C)cc4)o3)cs2)cc1 | 8.23% (inactive) |
| O=C(NCc1ccccc1)C1=C[C@@H](c2ccc(C(F)(F)F)cc2)C[C@@H](OCc2ccc(CO)cc2)O1 | 21.4% (active) |
| Cc1ccc(S(=O)(=O)N2CCN(C(=O)COC(=O)c3c(C)cc(C)cc3C)CC2)c(C)c1 | 9.17% (active) |
| O=C(C[C@H]1C(=O)N(c2ccc(F)c(F)c2)C[C@@H]1Cc1ccccc1)Nc1ccccc1 | 14.1% (active) |
| COc1cccc(/C=N/NC(=O)c2cccc([N+](=O)[O-])c2)c1OS(=O)(=O)c1ccc(C)cc1 | 13.8% (active) |
| COc1ccc(Cl)cc1NC(=O)COC(=O)C(CC(C)C)N1C(=O)C2CC=CCC2C1=O (centres undefined) | 9.46% (active) |
| COC(=O)N(C)C[C@@H]1OCc2cnnn2CCCC(=O)N([C@@H](C)CO)C[C@@H]1C | 0.27% (inactive) |
| COc1ccc(-c2ccc(CN3C(CC(C)C)C(=O)N(Cc4cn(CC5CCCCC5)nn4)CCS3(=O)=O)cc2)cc1 (centres undefined) | 13.1% (active) |
| CCOc1ccc(-n2c(SCC(=O)Nc3cc(C)c(NC(=O)c4ccccc4)cc3OC)nnc2-c2cccs2)cc1 | 14.6% (active) |
| CCCCCC(=O)N1C[C@H](O)[C@@H](n2cc(COC(=O)c3ccccc3)nn2)C[C@@H]1c1ccc(C)cc1 | 13.5% (active) |
| COc1ccc(CN(C)C(=O)CC(c2ccccc2)c2ccccc2)cc1 | 5.73% (inactive) |
| Cc1ccc(/C=N/NC(=O)CSc2nc3ccccc3o2)cc1 | 6% (inactive) |
| Clc1ccc(C(Cn2ccnc2)OCc2ccsc2Cl)c(Cl)c1 (centres undefined) | 9.7% (active) |
| CC(C)(C)OC(=O)CNC(=O)c1[nH]cnc1C(=O)N[C@@H](Cc1ccccc1)C(=O)OCc1ccccc1 | 20.1% (active) |
| COc1ccc(Cn2cc(CN3CCS(=O)(=O)N(Cc4ccc(-c5cccc(Cl)c5)cc4)C(C)C3=O)nn2)cc1 (centres undefined) | 11.2% (active) |
| Cc1ccc(NC(=S)NNC(=O)CSc2nnc(SCc3ccccc3Cl)s2)cc1 | 13.7% (active) |
| COc1ccc([C@@H]2[C@@H]3C(=O)N(C(C)(C)C)C(=O)[C@@H]3[C@]3(Cc4ccccc4)C(=O)N(c4cccc(Br)c4)C(=O)N23)cc1 | 14.3% (active) |

| Structure (SMILES) | inhibition |
| --- | --- |
| O=C(COc1ccc(Cl)cc1)N1CCN(c2cccc(C(F)(F)F)c2)CC1 | 9.24% (active) |
| O=C(OCc1ccc(-c2ccccc2)cc1)c1cccc(O)c1 | 15.7% (active) |
| CCOc1ccc(N2C(=O)CC(N(CCc3ccc(OC)c(OC)c3)C(=S)Nc3ccccc3)C2=O)cc1 (centres undefined) | 2.05% (inactive) |
| Cc1onc(C(=O)NN)c1-c1csc(COc2ccccc2)n1 | 3.32% (inactive) |
| O=C(Cc1ccc(Cl)c(Cl)c1)Nc1ccc(SC(F)F)cc1 | 25.1% (active) |
| N/C(Cc1ccc([N+](=O)[O-])cc1)=N\OC(=O)COc1ccc2ccccc2c1 | 6.36% (inactive) |
| CCCn1nc(C(=O)NNC(=O)CSCC(=O)Nc2cc(C)on2)c2ccccc2c1=O | 0.67% (inactive) |
| O=C(Nn1c(SCc2ccc([N+](=O)[O-])cc2)nc2ccccc2c1=O)c1ccc(F)cc1 | 16.4% (active) |
| COc1cc(NC(=O)CCS(=O)(=O)c2ccc3c(c2)oc(=O)n3C)cc(OC)c1 | 6.47% (inactive) |
| N#C/C(=C/c1ccc(N2CCCCC2)o1)C(=O)NCCc1c[nH]c2ccccc12 | 10.2% (active) |
| CC(C)Oc1cc(F)ccc1-c1cc(C(=O)Nc2cccc(Cl)c2)[nH]n1 | 14.6% (active) |
| C=CCC[C@@H](Cc1ccc(F)cc1)C(=O)O[C@H](CNC(=O)[C@H](CC=C)CC(=O)N(CCO)Cc1ccccc1)c1ccccc1 | 21.7% (active) |
| O=C(c1ccccc1)N1CCN(c2ccc([N+](=O)[O-])c(NCc3ccco3)c2)CC1 | 9.37% (active) |
| Cc1nnc(SCC(=O)Nn2cnnc2)s1 | 1% (inactive) |
| COCCNC(=O)C(c1ccc(C)o1)N(Cc1ccccc1)C(=O)Cn1nnc2ccccc21 (centres undefined) | 1.74% (inactive) |
| CN(C)S(=O)(=O)c1cccc(NC(=O)COC(=O)C2(c3ccccc3F)CCCC2)c1 | 14.1% (active) |
| COc1cccc(NC(=O)C2C(c3ccccc3)C2(Cl)Cl)c1 (centres undefined) | 19.5% (active) |
| CCOC(=O)c1c(Cc2ccc(Cl)cc2)c[nH]c1C | 9.85% (active) |
| CC1(Cc2cccc(C#N)c2)C(=O)Nc2ccc(-c3cccc(C(F)(F)F)c3)cc21 (centres undefined) | 16.4% (active) |
| O=C(COC(=O)CCCSc1nc2ccccc2[nH]1)Nc1ccc(Oc2ccccc2)cc1 | 21.9% (active) |
| Cc1ccc(-n2c(COc3ccccc3)nnc2SCC(=O)Nc2ccc3c(c2)OCCO3)cc1 | 15.9% (active) |

| Structure (SMILES) | inhibition |
| --- | --- |
| CC(=O)Nc1ccc(S(=O)(=O)Oc2ccc(Br)cc2C(=S)N2CCOCC2)cc1 | 9.82% (active) |
| COc1ccc(C(=O)NN2C(=O)C3C(c4ccccc4)C=CC(c4ccccc4)C3C2=O)cc1 (centres undefined) | 14% (active) |
| O=C(CSc1nnc(Nc2ccccc2)s1)Nc1cccnc1Cl | 4.72% (inactive) |
| Cc1ccc(S(=O)(=O)NCCSc2ccccc2)cc1[N+](=O)[O-] | 7.81% (inactive) |
| COc1cc(C2CC(=O)N3CN(Cc4ccccc4)CSC3=C2C#N)ccc1OCc1ccccc1 (centres undefined) | 15.8% (active) |
| O=C(CSc1nc(-c2ccccc2)cs1)Nc1cccc([N+](=O)[O-])c1 | 14.6% (active) |
| COC(C(=O)Nc1ccc(S(=O)(=O)Nc2ccc(C)c(C)c2)cc1)c1ccccc1 (centres undefined) | 13.7% (active) |
| NNC(=O)C1CCCn2c1nc1sc3c(c1c2=O)CCCC3 (centres undefined) | 1.06% (inactive) |
| O=C1/C(=C\c2ccsc2)NC(=S)N1c1ccccc1 | 8.92% (active) |
| CCn1c(Cc2cccs2)nnc1SCC(=O)c1ccc(C)cc1 | 2.25% (inactive) |
| C#CCN(C[C@H]1[C@H](OC(=O)NC2CCCC2)[C@H](OC(=O)NC2CCCC2)C[C@H]2C(=O)N(c3ccccc3)C(=O)[C@@H]12)S(=O)(=O)c1ccc(C)cc1 | 8.59% (inactive) |
| O=C(Nc1ccc(C(=O)NCc2ccccc2Cl)cc1)C1=CSCCO1 | 4.43% (inactive) |
| COc1cc(/C=N/n2c(C)n[nH]c2=S)ccc1OCc1ccccc1 | 0.43% (inactive) |
| COc1ccc(S(=O)(=O)N2CCCCC2)cc1Br | 10.9% (active) |
| Cn1nc(C(F)(F)F)c(C(=O)Nc2cccc(C(F)(F)F)c2)c1SCc1ccc(Cl)cc1 | 19.4% (active) |
| Cn1c(=O)c2c(nc(N/N=C/c3cccs3)n2Cc2ccc(Br)cc2)n(C)c1=O | -12% (inactive) |
| O=C(CSc1nc(Nc2ccccc2)nc(N2CCOCC2)n1)Nc1cc(Cl)ccc1O | 18.7% (active) |
| COc1ccc(CC(N)c2csc(NC(=O)NC(c3ccccc3)c3ccccc3)n2)cc1 (centres undefined) | 3.55% (inactive) |
| CC(C)(C)N1C(=O)[C@H]2[C@@H](c3ccc(Br)cc3)N3C(=O)N(c4cccc(Cl)c4)C(=O)[C@@]3(C)[C@H]2C1=O | 12.8% (active) |
| O=C(CSCc1ccc(Br)cc1)Nc1ccc(S(=O)(=O)N2CCCCCC2)cc1 | 12.6% (active) |
| COc1ccc(CC(=O)c2ccc(O)cc2O)cc1OC | 1.45% (inactive) |
